Results taken from ChEMBL document CHEMBL3351928, “Discovery of clinical candidate 1-(4-(3-(4-(1H-benzo[d]imidazole-2-carbonyl)phenoxy)pyrazin-2-yl)piperidin-1-yl)ethanone (AMG 579), a potent, selective, and efficacious inhibitor of phosphodiesterase 10A (PDE10A)” (J Med Chem, 2014).
pEC50, pIC50: −log10 of the molar value.

Tests used:
[1] = Clearance in rat at 2 mg/kg, iv; format: ADME, organism-based; parameters: dose 2 mg/kg, route intravenous; conditions: in vivo
[2] = target: cAMP and cAMP-inhibited cGMP 3',5'-cyclic phosphodiesterase 10A (Homo sapiens, UniProt Q9Y233); assay: Inhibition of human recombinant PDE10A using cAMP as substrate incubated for 30 mins prior to substrate addition measured after 3 hrs to overnight by IMAP FRET assay
Sequence of cAMP and cAMP-inhibited cGMP 3',5'-cyclic phosphodiesterase 10A (Q9Y233 whole entry): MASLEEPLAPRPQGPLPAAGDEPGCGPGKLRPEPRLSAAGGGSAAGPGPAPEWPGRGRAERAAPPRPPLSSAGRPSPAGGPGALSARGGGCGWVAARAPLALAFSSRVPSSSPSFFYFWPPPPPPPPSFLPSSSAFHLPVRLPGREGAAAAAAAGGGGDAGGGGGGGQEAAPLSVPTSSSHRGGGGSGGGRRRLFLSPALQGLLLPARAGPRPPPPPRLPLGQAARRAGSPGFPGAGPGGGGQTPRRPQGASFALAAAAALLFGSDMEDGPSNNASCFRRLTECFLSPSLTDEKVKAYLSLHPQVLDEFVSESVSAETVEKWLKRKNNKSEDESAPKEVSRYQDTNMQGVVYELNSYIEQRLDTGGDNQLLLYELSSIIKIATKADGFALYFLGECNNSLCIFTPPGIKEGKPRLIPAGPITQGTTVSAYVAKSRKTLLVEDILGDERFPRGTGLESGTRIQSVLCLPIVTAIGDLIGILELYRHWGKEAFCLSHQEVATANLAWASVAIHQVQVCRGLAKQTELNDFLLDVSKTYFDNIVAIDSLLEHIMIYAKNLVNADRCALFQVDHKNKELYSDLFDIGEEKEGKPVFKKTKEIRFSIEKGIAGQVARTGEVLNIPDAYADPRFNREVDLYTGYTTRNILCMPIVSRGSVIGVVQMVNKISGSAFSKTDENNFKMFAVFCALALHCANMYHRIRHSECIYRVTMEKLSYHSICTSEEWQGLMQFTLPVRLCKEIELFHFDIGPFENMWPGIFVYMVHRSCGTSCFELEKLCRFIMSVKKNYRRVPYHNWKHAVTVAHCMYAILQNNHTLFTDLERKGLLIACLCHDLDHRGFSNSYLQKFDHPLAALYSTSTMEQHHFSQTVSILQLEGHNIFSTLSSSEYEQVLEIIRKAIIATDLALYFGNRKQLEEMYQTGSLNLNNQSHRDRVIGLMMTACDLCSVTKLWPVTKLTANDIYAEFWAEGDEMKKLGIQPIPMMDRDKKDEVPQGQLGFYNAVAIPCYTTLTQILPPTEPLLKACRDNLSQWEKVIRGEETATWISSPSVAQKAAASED

[3] = Half life in rat at 2 mg/kg, iv; format: ADME, organism-based; parameters: dose 2 mg/kg, route intravenous; conditions: in vivo
Rattus norvegicus [4] = assay: Reversal of PCP-induced hyperlocomotor activity in Sprague-Dawley rat assessed as effect on locomotor activity administered orally 1 hr before PCP dosing and measured at 10 mins intervals over 2 hrs period; format: functional; conditions: po, read-out: MED
Method in brief: (§1)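 Adult male Sprague-Dawley rats (250–280 g) were first acclimated to the test cage for 60 min. They then received oral doses of 0.1, 0.3, 1 or 3 mg/kg, n = 10. After 1 h they were given PCP 8 mg/kg subcutaneously. Photobeam breaks were collected at 10 min intervals and compiled over 2 h. Groups were compared with vehicle by one-way ANOVA followed by Dunnett's test, and the minimum effective dose was determined.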

[5] = (§2) AUC in rat at 10 mg/kg, po; format: ADME, organism-based, Plasma; parameters: dose 10 mg/kg, route oral; conditions: plasma
[6] = Metabolic stability in rat liver microsomes assessed as clearance at 1 uM in presence of NADPH at 37 degC incubated for 30 mins; format: ADME; conditions: read-out: CLH
[7] = Volume of distribution at steady state in rat at 2 mg/kg, iv; format: ADME, organism-based; parameters: dose 2 mg/kg, route intravenous; conditions: in vivo, read-out: Vdss
[8] = Metabolic stability in human liver microsomes assessed as clearance at 1 uM in presence of NADPH at 37 degC incubated for 30 mins; format: ADME; conditions: read-out: CLH
[9] = (§3) AUC in rat at 2 mg/kg, iv; format: ADME, organism-based, Plasma; parameters: dose 2 mg/kg, route intravenous; conditions: plasma
[10] = (§4) Oral bioavailability in rat at 10 mg/kg; format: ADME, organism-based; conditions: in vivo
Rattus norvegicus [11] = assay: Effect on locomotor activity in orally dosed Sprague-Dawley rat measured at 10 mins intervals over 2 hrs period; format: ADME, organism-based; conditions: in vivo, po; method in brief: as §1
Rattus norvegicus [12] = assay: Target occupancy of PDE10A in Sprague-Dawley rat striatum measured 1 hr post dosing and 10 mins post iv dosing of tracer by LC-MS/MS method; format: functional, organism-based
Method in brief: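 Sprague-Dawley rats received oral doses of 0.1, 0.3, 1, 3, 10 and 30 mg/kg, n = 4 per dose. Tissue was taken 1 h after dosing and 10 min after IV tracer. Striatal tracer was compared with thalamic tracer by LC-MS/MS. An occupancy EC50 was calculated against total plasma concentration.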

Rattus norvegicus [13] = assay: Target occupancy of PDE10A in Sprague-Dawley rat striatum at 10 mg/kg, po administered as single dose measured 1 hr post dosing and 10 mins post iv dosing of tracer by LC-MS/MS method; format: functional
[14] = Half life in rat at 10 mg/kg, po; format: ADME, organism-based; parameters: dose 10 mg/kg, route oral; conditions: in vivo
[15] = Volume of distribution at steady state in non-human primates at 0.5 mg/kg, iv; format: ADME, organism-based; parameters: dose 0.5 mg/kg, route intravenous; conditions: monkey, in vivo, read-out: Vdss
[16] = Clearance in dog at 0.5 mg/kg, iv; format: ADME, organism-based, Canis lupus familiaris; parameters: dose 0.5 mg/kg, route intravenous; conditions: in vivo
[17] = Clearance in non-human primates at 0.5 mg/kg, iv; format: ADME, organism-based; parameters: dose 0.5 mg/kg, route intravenous; conditions: monkey, in vivo
[18] = Half life in dog at 0.5 mg/kg, iv; format: ADME, organism-based, Canis lupus familiaris; parameters: dose 0.5 mg/kg, route intravenous; conditions: in vivo
Rattus norvegicus [19] = assay: as §2; format: ADME, organism-based, Plasma; parameters: dose 10 mg/kg, route oral; conditions: in vivo
[20] = Oral bioavailability in dog at 0.5 mg/kg; format: ADME, organism-based, Canis lupus familiaris; conditions: in vivo
Rattus norvegicus [21] = assay: as §3; format: ADME, organism-based, Plasma; parameters: dose 2 mg/kg, route intravenous; conditions: in vivo
[22] = AUC in non-human primates at 0.5 mg/kg, iv; format: ADME, organism-based; parameters: dose 0.5 mg/kg, route intravenous; conditions: monkey, plasma
Rattus norvegicus [23] = assay: as §4; format: ADME, organism-based; conditions: in vivo
[24] = AUC in dog at 0.5 mg/kg, po; format: ADME, organism-based, Canis lupus familiaris; parameters: dose 0.5 mg/kg, route oral; conditions: plasma
[25] = Half life in dog at 0.5 mg/kg, po; format: ADME, organism-based, Canis lupus familiaris; parameters: dose 0.5 mg/kg, route oral; conditions: in vivo
[26] = AUC in dog at 0.5 mg/kg, iv; format: ADME, organism-based, Canis lupus familiaris; parameters: dose 0.5 mg/kg, route intravenous; conditions: plasma
[27] = Half life in non-human primates at 0.5 mg/kg, iv; format: ADME, organism-based; parameters: dose 0.5 mg/kg, route intravenous; conditions: monkey, in vivo
[28] = Volume of distribution at steady state in dog at 0.5 mg/kg, iv; format: ADME, organism-based, Canis lupus familiaris; parameters: dose 0.5 mg/kg, route intravenous; conditions: in vivo, read-out: Vdss
[29] = target: High affinity cGMP-specific 3',5'-cyclic phosphodiesterase 9A (Homo sapiens, UniProt O76083); assay: Inhibition of PDE9 (unknown origin)
Sequence of High affinity cGMP-specific 3',5'-cyclic phosphodiesterase 9A (O76083 whole entry): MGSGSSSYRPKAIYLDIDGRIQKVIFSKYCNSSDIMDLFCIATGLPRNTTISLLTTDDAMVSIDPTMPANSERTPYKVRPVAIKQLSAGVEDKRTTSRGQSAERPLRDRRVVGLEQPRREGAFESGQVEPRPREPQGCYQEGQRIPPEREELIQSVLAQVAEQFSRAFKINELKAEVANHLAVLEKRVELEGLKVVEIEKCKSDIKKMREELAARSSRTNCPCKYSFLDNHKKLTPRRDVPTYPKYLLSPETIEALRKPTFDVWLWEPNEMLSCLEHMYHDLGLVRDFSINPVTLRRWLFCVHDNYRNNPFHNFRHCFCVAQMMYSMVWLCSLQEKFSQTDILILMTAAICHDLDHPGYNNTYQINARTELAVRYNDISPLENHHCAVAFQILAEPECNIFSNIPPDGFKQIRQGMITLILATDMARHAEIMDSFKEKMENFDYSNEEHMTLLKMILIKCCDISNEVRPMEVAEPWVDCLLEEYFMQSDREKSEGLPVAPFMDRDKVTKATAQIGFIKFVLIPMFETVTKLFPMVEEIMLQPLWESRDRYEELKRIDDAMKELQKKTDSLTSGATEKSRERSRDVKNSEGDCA

Phosphodiesterase 1 = Phosphodiesterase 1 (Homo sapiens, UniProt P54750+Q01064+Q14123); assay: Inhibition of PDE1 (unknown origin); format: protein assay
Phosphodiesterase 6 = assay: Inhibition of PDE6 (unknown origin); format: protein assay, Homo sapiens
[30] = Half life in dog at 1 mg/kg, po; format: ADME, organism-based, Canis lupus familiaris; parameters: dose 1 mg/kg, route oral; conditions: in vivo
Phosphodiesterase 8 = Phosphodiesterase 8 (Homo sapiens, UniProt O95263+O60658); assay: Inhibition of PDE8 (unknown origin); format: protein assay
[31] = Oral bioavailability in dog at 1 mg/kg; format: ADME, organism-based, Canis lupus familiaris; conditions: in vivo
Phosphodiesterase 7 = Phosphodiesterase 7 (Homo sapiens, UniProt Q13946+Q9NP56); assay: Inhibition of PDE7 (unknown origin); format: protein assay
[32] = target: Dual 3',5'-cyclic-AMP and -GMP phosphodiesterase 11A (Homo sapiens, UniProt Q9HCR9); assay: Inhibition of PDE11 (unknown origin)
Sequence of Dual 3',5'-cyclic-AMP and -GMP phosphodiesterase 11A (Q9HCR9 whole entry): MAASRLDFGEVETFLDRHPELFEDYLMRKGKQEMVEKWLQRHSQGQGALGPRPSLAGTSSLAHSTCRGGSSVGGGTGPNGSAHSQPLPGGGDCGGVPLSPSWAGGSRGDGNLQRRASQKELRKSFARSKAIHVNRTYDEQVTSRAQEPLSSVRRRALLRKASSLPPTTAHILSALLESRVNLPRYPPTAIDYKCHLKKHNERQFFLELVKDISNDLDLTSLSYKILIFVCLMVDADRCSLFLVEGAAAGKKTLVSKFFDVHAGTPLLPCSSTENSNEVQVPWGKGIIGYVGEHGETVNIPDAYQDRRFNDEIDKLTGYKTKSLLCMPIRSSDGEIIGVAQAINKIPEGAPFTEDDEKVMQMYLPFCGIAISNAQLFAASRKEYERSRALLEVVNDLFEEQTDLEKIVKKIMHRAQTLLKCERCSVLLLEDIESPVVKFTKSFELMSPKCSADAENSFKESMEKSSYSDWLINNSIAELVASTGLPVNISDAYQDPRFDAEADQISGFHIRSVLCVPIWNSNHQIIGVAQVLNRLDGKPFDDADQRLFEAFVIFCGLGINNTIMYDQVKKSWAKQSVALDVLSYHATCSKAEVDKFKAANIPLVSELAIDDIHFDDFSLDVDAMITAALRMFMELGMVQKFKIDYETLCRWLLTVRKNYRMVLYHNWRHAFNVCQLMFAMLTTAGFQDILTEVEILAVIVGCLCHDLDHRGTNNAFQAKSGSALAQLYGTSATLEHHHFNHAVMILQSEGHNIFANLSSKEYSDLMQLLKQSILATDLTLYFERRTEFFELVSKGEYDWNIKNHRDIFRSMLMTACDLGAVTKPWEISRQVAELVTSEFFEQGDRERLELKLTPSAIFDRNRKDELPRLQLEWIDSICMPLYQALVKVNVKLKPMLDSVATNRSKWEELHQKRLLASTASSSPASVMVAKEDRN

[33] = Oral bioavailability in non-human primates at 0.5 mg/kg; format: ADME, organism-based; conditions: monkey, in vivo
Phosphodiesterase 4 = Phosphodiesterase 4 (Homo sapiens, UniProt P27815+Q08499+Q07343+Q08493); assay: Inhibition of PDE4 (unknown origin); format: protein assay
[34] = AUC in non-human primates at 0.5 mg/kg, po; format: ADME, organism-based; parameters: dose 0.5 mg/kg, route oral; conditions: monkey, plasma
[35] = target: cGMP-dependent 3',5'-cyclic phosphodiesterase (Homo sapiens, UniProt O00408); assay: Inhibition of PDE2 (unknown origin)
Sequence of cGMP-dependent 3',5'-cyclic phosphodiesterase (O00408 whole entry): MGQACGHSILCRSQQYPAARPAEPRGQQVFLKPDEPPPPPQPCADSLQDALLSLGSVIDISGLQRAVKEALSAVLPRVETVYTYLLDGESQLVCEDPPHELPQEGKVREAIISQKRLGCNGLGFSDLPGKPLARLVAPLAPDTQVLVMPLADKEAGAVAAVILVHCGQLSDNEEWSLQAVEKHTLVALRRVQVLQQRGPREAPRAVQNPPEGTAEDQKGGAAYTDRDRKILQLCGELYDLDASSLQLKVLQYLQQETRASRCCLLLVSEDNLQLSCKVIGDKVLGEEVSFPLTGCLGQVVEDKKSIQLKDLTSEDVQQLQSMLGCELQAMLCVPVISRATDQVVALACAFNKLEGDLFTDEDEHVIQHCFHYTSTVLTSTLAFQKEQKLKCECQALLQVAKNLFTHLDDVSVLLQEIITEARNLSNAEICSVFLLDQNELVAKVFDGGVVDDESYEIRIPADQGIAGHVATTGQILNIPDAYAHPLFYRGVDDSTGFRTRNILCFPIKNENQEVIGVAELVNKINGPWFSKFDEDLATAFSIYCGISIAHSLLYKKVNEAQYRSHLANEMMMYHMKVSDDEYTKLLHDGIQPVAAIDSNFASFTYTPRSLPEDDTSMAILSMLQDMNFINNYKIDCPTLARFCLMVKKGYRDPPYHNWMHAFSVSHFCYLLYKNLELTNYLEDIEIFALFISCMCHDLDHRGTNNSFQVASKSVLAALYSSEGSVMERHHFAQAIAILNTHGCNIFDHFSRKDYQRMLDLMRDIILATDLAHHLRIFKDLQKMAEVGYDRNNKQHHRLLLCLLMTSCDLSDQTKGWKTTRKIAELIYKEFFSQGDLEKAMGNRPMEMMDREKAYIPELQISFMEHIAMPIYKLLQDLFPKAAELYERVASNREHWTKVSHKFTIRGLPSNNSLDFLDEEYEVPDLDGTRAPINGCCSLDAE

[36] = target: cGMP-specific 3',5'-cyclic phosphodiesterase (Canis lupus familiaris, UniProt O77746); assay: Inhibition of PDE5 (unknown origin); parameters: species or system Homo sapiens
Phosphodiesterase 3 = Phosphodiesterase 3 (Homo sapiens, UniProt Q14432+Q13370); assay: Inhibition of PDE3 (unknown origin); format: protein assay
[37] = AUC in dog at 1 mg/kg, po; format: ADME, organism-based, Canis lupus familiaris; parameters: dose 1 mg/kg, route oral; conditions: plasma
[38] = Half life in non-human primates at 0.5 mg/kg, po; format: ADME, organism-based; parameters: dose 0.5 mg/kg, route oral; conditions: monkey, in vivo

| Structure (SMILES) | clearance [1] [mL/min/kg] | pIC50 [2] | half-life [3] [min] | minimal effective dose (Rattus norvegicus [4]) [mg/kg] | AUC [5] [µM·h] | microsomal CLint at 1 µM [6] [µL/min/mg] | Vd [7] [L/kg] | microsomal CLint at 1 µM [8] [µL/min/mg] | AUC [9] [µM·h] | bioavailability [10] [%] | Activity (Rattus norvegicus [11]) | pEC50 (Rattus norvegicus [12]) | Occ (Rattus norvegicus [12]) | Occ (Rattus norvegicus [13]) [%] | half-life [14] [min] | Vd [15] [L/kg] | clearance [16] [mL/min/kg] | clearance [17] [mL/min/kg] | half-life [18] [min] | AUC [22] [µM·h] | also measured |
| --- | --- | --- | --- | --- | --- | --- | --- | --- | --- | --- | --- | --- | --- | --- | --- | --- | --- | --- | --- | --- | --- |
| O=C(c1ccc(Oc2nccnc2C2CCOCC2)cc1)c1nc2ccccc2[nH]1 | 10.3 | 9.10 | 256 | 1 | 7.93 | 119 | 2.27 | 50 | 7.75 | 22 | Non-toxic | 6.93 | Dose-dependent effect | 91 | 239 |  |  |  |  |  |  |
| CC(=O)N1CCC(c2cccnc2Oc2ccc(C(=O)c3nc4ccccc4[nH]3)cc2)CC1 | 50.5 | 10.00 | 1390 | 0.3 |  | 463 | 31.2 | 29 |  |  | Non-toxic | 6.02 | Dose-dependent effect | 86.5 | 103 | 1.62 | 0.867 | 13.7 | 445 | 1.61 | AUC (Rattus norvegicus [19]): 5.07 µM·h; bioavailability [20]: 45%; AUC (Rattus norvegicus [21]): 1.62 µM·h; F (Rattus norvegicus [23]): 63%; AUC [24]: 9.59 µM·h; half-life [25]: 304 min; AUC [26]: 21.5 µM·h; half-life [27]: 75.6 min; Vd [28]: 0.5 L/kg |
| CC(=O)N1CCC(c2nccnc2Oc2ccc(C(=O)c3nc4ccccc4[nH]3)cc2)CC1 | 9 | 10.00 | 190 | 0.3 | 19.8 | 41 | 0.81 | 20 | 8.31 | 49 | Non-toxic | 6.15 | Dose-dependent effect | 86.3 | 201 | 0.83 | 1.23 | 5.67 | 413 | 3.41 | pIC50 [29]: < 4.52; IC50 (Phosphodiesterase 1): > 30 µM; IC50 (Phosphodiesterase 6): > 30 µM; half-life [30]: 660 min; IC50 (Phosphodiesterase 8): > 30 µM; bioavailability [31]: 72%; IC50 (Phosphodiesterase 7): > 30 µM; pIC50 [32]: < 4.52; bioavailability [33]: 71%; IC50 (Phosphodiesterase 4): > 30 µM; AUC [34]: 2.4 µM·h; pIC50 [35]: < 4.52; pIC50 [36]: < 4.52; IC50 (Phosphodiesterase 3): > 30 µM; AUC [37]: 16.9 µM·h; AUC [26]: 13.7 µM·h; half-life [27]: 65.4 min; half-life [38]: 149 min; Vd [28]: 0.77 L/kg |
| O=C(c1ccc(Oc2ncccc2C2CCOCC2)cc1)c1nc2ccccc2[nH]1 |  |  |  |  |  | > 399 |  | 100 |  |  |  |  |  | 69.2 |  |  |  |  |  |  |  |
